Experimental findings from ChEMBL document CHEMBL1154402, “Antiviral effect of orally administered (-)-beta-D-2-aminopurine dioxolane in woodchucks with chronic woodchuck hepatitis virus infection” (Antimicrob Agents Chemother, 2007) are described below.

Data set [1] has as its system Woodchuck hepatitis virus. Put plainly: Antiviral activity against woodchuck hepatitis virus infected woodchucks assessed as log reduction of serum viral DNA per ml of serum after 4 weeks. It counts as functional.
Data set [2] has as its system Woodchuck hepatitis virus. Description: Antiviral activity against woodchuck hepatitis virus infected woodchucks assessed as log reduction of serum viral DNA per ml of serum after 12 weeks. It counts as functional.
In data set [3] the test system is Marmota monax. Put plainly: AUC (0 to infinity) in woodchuck hepatitis virus-negative woodchucks assessed as 9-(beta-D-1,3-dioxolan-4-yl)guanine at 33.3 mg/kg, iv administered as single dose. More on the design: time infinity, dose 33.3 mg/kg, route intravenous. The following applies: in vivo. It counts as ADME, organism-based, Plasma. In outline:
(§1)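 Three WHV-negative adult woodchucks got a 33.3 mg/kg iv bolus, with one saline control. After a 4-week washout the same three got 33.3 mg/kg orally. Blood was drawn predose and at 0.25–24 h. Serum APD and DXG were measured by HPLC-UV (LOQ 0.2 µM) and analysed noncompartmentally. AUC0-∞ used the trapezoidal rule, extrapolated by Clast/λz.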

In data set [4] the test system is Marmota monax. Description: Cmax in woodchuck hepatitis virus-negative woodchucks assessed as 9-(beta-D-1,3-dioxolan-4-yl)guanine at 33.3 mg/kg iv followed by after 4 weeks washout period administered 33.3 mg/kg, po. The class given is ADME, organism-based. Conditions: in vivo, 672 h. The procedure, abridged: as §1
Data set [5] deals with Marmota monax. Put plainly: Terminal elimination half life in woodchuck hepatitis virus -negative woodchucks assessed as 9-(beta-D-1,3-dioxolan-4-yl)guanine at 33.3 mg/kg, iv administered as single dose followed by dose of 33.3 mg/kg, po after 4 weeks washout period. The class given is ADME, organism-based. The following applies: in vivo, 672 h. In outline:
as §1

The test system of another data set is Mus musculus. Description: Terminal elimination half life in orally dosed mouse assessed as 9-(beta-D-1,3-dioxolan-4-yl)guanine. The class given is ADME, organism-based. The following applies: in vivo, po.
In data set [6] the test system is Marmota monax. Put plainly: AUC (0 to infinity) in woodchuck hepatitis virus -negative woodchucks assessed as 9-(beta-D-1,3-dioxolan-4-yl)guanine at 33.3 mg/kg, iv administered as single dose followed by dose of 33.3 mg/kg, po after 4 weeks washout period. It counts as ADME, organism-based, Plasma. The following applies: in vivo, 672 h. In outline: as §1
The test system of data set [7] is Marmota monax. Description: Cmax in woodchuck hepatitis virus-negative woodchucks assessed as 9-(beta-D-1,3-dioxolan-4-yl)guanine at 33.3 mg/kg, iv administered as single dose. It counts as ADME, organism-based. More on the design: dose 33.3 mg/kg, route intravenous. Conditions: in vivo. The procedure, abridged: as §1
Data set [8] in a line: AUC (0 to infinity) in iv dosed mouse. Set-up: route intravenous, time infinity. Conditions: plasma. It counts as ADME, organism-based.
Data set [9] can be described thus: Oral bioavailability in mouse. The class given is ADME, organism-based. The following applies: in vivo.
The nature of data set [10]: AUC (0 to infinity) in orally dosed mouse. The class given is ADME, organism-based. More on the design: route oral, time infinity. The following applies: plasma, po.
In data set [11] the test system is Marmota monax. Description: Terminal elimination half life in woodchuck hepatitis virus-negative woodchucks assessed as 9-(beta-D-1,3-dioxolan-4-yl)guanine at 33.3 mg/kg, iv administered as single dose. It counts as ADME, organism-based. More on the design: dose 33.3 mg/kg, route intravenous. The following applies: in vivo. The procedure, abridged: as §1
The test system of the next data set is Rhesus monkey. Put plainly: Terminal elimination half life in orally dosed monkey assessed as 9-(beta-D-1,3-dioxolan-4-yl)guanine. It counts as ADME, organism-based, Macaca mulatta. The following applies: in vivo, po.

Usually AUC stands for concentration integrated over time. For orientation: Cmax means the highest concentration seen after dosing. A word on the AUC(0-inf): it is the area under the concentration-time curve extrapolated to infinity.

With `CC(=O)OCC(CCn1cnc2cnc(N)nc21)COC(C)=O` [FAMCICLOVIR], the Activity in data set [1] came out at 1.4.

As to `CC(C)(C)C(=O)OCOP(=O)(COCCn1cnc2c(N)ncnc21)OCOC(=O)C(C)(C)C` [ADEFOVIR DIPIVOXIL], the Activity in data set [1] is 1.8; in data set [2], above 2.5.

For the molecule `Nc1nc2c(ncn2[C@H]2CO[C@@H](CO)O2)c(=O)[nH]1`, the AUC in the data set with Marmota monax [3] worked out at 146.2 µM·h; with Marmota monax [6], 309.7 µM·h. Also, the Cmax was found to be 20.3 µM with Marmota monax [4] and 24.6 µM in the data set on Marmota monax [7]. The “beta t1/2” value stood at 12.1 h with Marmota monax [5], 1 h with Mus musculus, 3.7 h with Marmota monax [11] and 1.5 h in the data set on Rhesus monkey. Further, the AUC(0-inf) came out at 818 µM·h in [8] and 930 µM·h in [10]. Also, the bioavailability in data set [9] turned out to be 114%.

With `CCCCCCCCCCCCCCCCOCCCOP(=O)(O)OCCOCn1cnc2c(=O)[nH]c(N)nc21`, the Activity in [1] stood at 1.4.

In the case of `Cc1cn([C@H]2O[C@@H](CO)[C@H](O)[C@H]2F)c(=O)[nH]c1=O` [CLEVUDINE], the Activity in data set [1] is 8.2.

As to `Nc1ncnc2c1ncn2[C@H]1C[C@H](O)[C@@H](CO)O1` [DEOXYADENOSINE], the Activity in data set [1] is given as 1.5.

Turning to `Nc1ccn([C@H]2C[C@H](O)[C@@H](CO)O2)c(=O)n1` [DOXECITINE], the Activity in data set [1] is on record as 2.
